The nature of test [1]: Antioxidant activity assessed as increase in total ferric ion reducing activity using FeCl3.H2O and TPTZ by measuring trolox equivalents at pH 3.6 measured at different time interval up to 150 mins by microplate reader based FRAP assay. Format: functional. Set-up: unit not given here. The settings on record: time min <=150.
Test [2] concerns the target Acetylcholinesterase (Electrophorus electricus) (UniProt O42275). Put plainly: (§1) Inhibition of electric eel AChE by Ellman's method. A digest of the protocol: (§2)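 Electrophorus electricus AChE stock at 22 U/mL in 20 mM Tris HCl (pH 7.5), diluted 1/100 before use. Compound dilution series in methanol (≤1% DMSO) was preincubated with enzyme and DTNB solution (3 mM, phosphate/Hepes 0.05 M/0.09 M, pH 7.5) for 10 min at 37°C. Acetylthiocholine iodide solution (15 mM) was then added for a further 10 min, and A415 was read. IC50 is the 50% activity inhibition point, from 3 independent experiments.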
In general terms: DTNB colorimetry detects thiols as they appear.

Test [3] addresses Cholinesterase (Equus caballus) (UniProt P81908). Put plainly: (§3) Inhibition of equine BuChE by Ellman's method. A digest of the protocol: (§4)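 Equine serum BuChE stock at 22 U/mL in 20 mM Tris HCl (pH 7.5), diluted 3/100 before use. Methanol dilutions of compound (≤1% DMSO) were preincubated 10 min at 37°C with enzyme and 3 mM DTNB solution (phosphate/Hepes buffer, pH 7.5). Butyrylthiocholine iodide solution (15 mM) was then added, with 10 min further incubation, and absorbance was read at 415 nm. IC50 (50% activity inhibited) was taken from 3 independent experiments.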

Test [4] can be described thus: Antioxidant activity assessed as DPPH free radical scavenging activity after 1 hr by microplate reader based assay. Type of test: functional. A general note: DPPH is a stable violet radical that fades when it is reduced.
Test [5] in a line: Antioxidant activity assessed as trolox equivalent of AAPH-induced radical scavenging activity preincubated for 10 mins followed by AAPH addition and measured every minute for 35 mins by ORAC fluorescein assay. Format: functional. The note with it: time min <=35.
The nature of test [6]: Selectivity index, ratio of IC50 for electric eel AChE to IC50 for equine BuChE. A digest of the protocol: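 Ratio of Ellman-assay IC50 values, AChE IC50 divided by BuChE IC50. Electric eel AChE was diluted 1/100 with acetylthiocholine substrate. Equine BuChE was diluted 3/100 with butyrylthiocholine substrate. Both enzymes were preincubated with compound and DTNB for 10 min at 37°C, given 10 min with substrate, and read at 415 nm.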

For a further test, the target named is Acetylcholinesterase (Electrophorus electricus, UniProt O42275). The test is described as §1. A digest of the protocol: as §2
The target in the next test is Cholinesterase (Equus caballus, UniProt P81908). The description is as §3. A digest of the protocol: as §4
In test [7] the target is Cholinesterase (Equus caballus) (UniProt P81908). Put plainly: Potency index, ratio of neostigmine IC50 to test compound IC50 for inhibition of equine BuChE.
For test [8] the target is unchanged. Put plainly: Potency index, ratio of rivastigmine IC50 to test compound IC50 for inhibition of equine BuChE.
A short description of test [9]: Potency index, ratio of test compound trolox equivalent to vanillin trolox equivalent for antioxidant activity assessed as ferric ion reducing activity by FRAP assay. Format: functional.
Test [10] is described as follows: Potency index, ratio of trolox to test compound for antioxidant activity assessed as trolox equivalent of AAPH scavenging activity by ORAC fluorescein assay. Type of test: functional. A digest of the protocol:
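Compounds from 10 mM DMSO stocks and Trolox diluted in 75 mM phosphate buffer, pH 7.4. […] with 25 nM sodium fluorescein (solution concentration), then 0.15 M AAPH solution added. Fluorescence (ex 485, em 525 nm) […]. TE from comparing the slopes of Trolox and compound calibration curves; mean ± SD of 3 independent experiments.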

Structures are written as SMILES. Active and inactive are the calls of the source. The calls are words filed in the database; no cut-off is given here.

Chain of Cholinesterase (Equus caballus) (P81908 whole entry): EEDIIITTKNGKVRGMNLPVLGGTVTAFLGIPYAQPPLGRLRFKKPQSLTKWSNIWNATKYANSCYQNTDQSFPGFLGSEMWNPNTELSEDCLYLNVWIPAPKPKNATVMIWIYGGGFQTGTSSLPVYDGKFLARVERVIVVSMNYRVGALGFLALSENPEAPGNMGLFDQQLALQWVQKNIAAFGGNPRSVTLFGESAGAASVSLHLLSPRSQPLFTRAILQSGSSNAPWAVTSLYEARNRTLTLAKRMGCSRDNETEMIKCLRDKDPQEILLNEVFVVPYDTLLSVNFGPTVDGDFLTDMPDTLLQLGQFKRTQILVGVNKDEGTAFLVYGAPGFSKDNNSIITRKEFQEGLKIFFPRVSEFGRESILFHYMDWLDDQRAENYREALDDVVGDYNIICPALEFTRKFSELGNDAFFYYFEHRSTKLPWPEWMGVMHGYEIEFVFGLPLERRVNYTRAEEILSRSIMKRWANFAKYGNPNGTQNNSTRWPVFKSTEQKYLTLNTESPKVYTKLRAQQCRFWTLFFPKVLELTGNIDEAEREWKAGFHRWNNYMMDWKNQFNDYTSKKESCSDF
Chain of Cholinesterase (P81908 whole entry): as above
Chain of Acetylcholinesterase (O42275 whole entry): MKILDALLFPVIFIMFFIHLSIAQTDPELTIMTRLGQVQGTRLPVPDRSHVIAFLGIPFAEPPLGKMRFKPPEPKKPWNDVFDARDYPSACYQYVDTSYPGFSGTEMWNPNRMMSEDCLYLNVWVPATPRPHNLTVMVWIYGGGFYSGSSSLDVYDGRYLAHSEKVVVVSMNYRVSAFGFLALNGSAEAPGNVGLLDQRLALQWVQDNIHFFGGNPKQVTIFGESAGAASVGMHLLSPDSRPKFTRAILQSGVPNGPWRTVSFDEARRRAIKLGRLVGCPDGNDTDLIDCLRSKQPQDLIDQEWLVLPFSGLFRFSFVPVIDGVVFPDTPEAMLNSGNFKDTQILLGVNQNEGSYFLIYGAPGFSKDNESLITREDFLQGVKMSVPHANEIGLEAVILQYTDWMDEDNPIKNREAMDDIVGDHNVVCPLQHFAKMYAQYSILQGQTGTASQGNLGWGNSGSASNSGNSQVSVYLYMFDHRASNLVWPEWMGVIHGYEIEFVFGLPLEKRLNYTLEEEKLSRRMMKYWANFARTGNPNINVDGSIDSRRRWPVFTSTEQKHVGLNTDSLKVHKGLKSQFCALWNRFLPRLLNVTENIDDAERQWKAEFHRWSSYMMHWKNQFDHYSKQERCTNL
Chain of Acetylcholinesterase (Electrophorus electricus) (O42275 24-633 limits assumed): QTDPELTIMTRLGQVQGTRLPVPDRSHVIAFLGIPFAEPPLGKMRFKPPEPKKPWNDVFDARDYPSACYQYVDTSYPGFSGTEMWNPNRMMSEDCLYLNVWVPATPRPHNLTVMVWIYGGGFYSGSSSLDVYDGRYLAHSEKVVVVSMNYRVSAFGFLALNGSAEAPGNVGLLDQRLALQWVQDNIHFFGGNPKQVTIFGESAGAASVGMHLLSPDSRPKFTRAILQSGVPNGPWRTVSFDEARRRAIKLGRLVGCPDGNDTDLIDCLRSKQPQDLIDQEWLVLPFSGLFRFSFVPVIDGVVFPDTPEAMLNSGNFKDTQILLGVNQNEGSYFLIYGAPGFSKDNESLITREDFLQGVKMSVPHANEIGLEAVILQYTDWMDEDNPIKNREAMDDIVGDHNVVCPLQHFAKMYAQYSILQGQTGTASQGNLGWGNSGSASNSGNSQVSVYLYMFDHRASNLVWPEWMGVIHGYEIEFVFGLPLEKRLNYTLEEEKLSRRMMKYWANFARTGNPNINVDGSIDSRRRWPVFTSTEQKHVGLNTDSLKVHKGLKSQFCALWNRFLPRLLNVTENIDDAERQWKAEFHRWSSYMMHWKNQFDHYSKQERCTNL

Turning to `COc1cc(C=O)ccc1O` [VANILLIN], the Activity in [1] was found to be 0.02; in test [5] it was 2.2. Also, the inhibition result in test [2] and in test [3] was “inactive” each time. In addition, the IC50 in [4] was determined as 7920 µM.
For the compound `CN(C)C(=O)Oc1cccc([N+](C)(C)C)c1` [NEOSTIGMINE], in test [6], the Ratio IC50 turned out to be 2.56. The IC50 against Acetylcholinesterase was determined as 7.5 µM; on Cholinesterase, 2.93 µM.
As to `COc1cc(CNCCCCCCN2C(=O)c3ccccc3C2=O)ccc1O`, the Activity in [1] was 0.23; in test [5] it was 13.2. Besides, in [6], the Ratio IC50 turned out to be 12.6. In addition, the IC50 worked out at 4.67 µM at Acetylcholinesterase, 0.37 µM on Cholinesterase and 82.3 µM in test [4].
As for `COc1cc(CNCCCNC(=O)c2ccccc2CO)ccc1O`, the Activity in [1] came out at 0.96. Besides, in [4], the IC50 worked out at 113 µM.
In the case of `COc1cc(CNCCCCN2C(=O)c3cccc4cccc(c34)C2=O)ccc1O`, the values for the Activity in test [1] and in test [5] were 0.26 and 8.1, respectively. For the same compound, the Ratio IC50 in test [6] stood at 15.2. Moreover, the values for the IC50 (against Acetylcholinesterase; against Cholinesterase; in test [4]) were 13.7 µM, 0.9 µM and 62 µM, respectively.
In the case of `COc1cc(CNCCCCCCCN2C(=O)c3cccc4cccc(c34)C2=O)ccc1O`, the Activity came out at 0.34 in test [1] and 6.7 in test [5]. In test [6], the Ratio IC50 worked out at 2.22. Further, the IC50 was 3.33 µM against Acetylcholinesterase, 1.5 µM against Cholinesterase and 70 µM in test [4].
As for `COc1cc(CN(CCCN2C(=O)c3cccc4cccc(c34)C2=O)Cc2ccc(O)c(OC)c2)ccc1O`, the Ratio IC50 was 10 in [7], 53.1 in test [6] and 3 in test [8]. For the same compound, the Activity came to 0.49 in [1] and 9.43 in test [5]. Moreover, the values for the IC50 (on Acetylcholinesterase; against Cholinesterase; in test [4]) were 14.3 µM, 0.27 µM and 16.7 µM, respectively. The Ratio in [9] came to 25; in test [10], 10.

The IC50 is the concentration that gives 50% inhibition.

Source of the values: ChEMBL document CHEMBL4665766, “Synthesis and in vitro evaluation of vanillin derivatives as multi-target therapeutics for the treatment of Alzheimer's disease” (Bioorg Med Chem Lett, 2020).
